Test results as given in ChEMBL document CHEMBL3098111, “Discovery of 2,5-diarylnicotinamides as selective orexin-2 receptor antagonists (2-SORAs)” (Bioorg Med Chem Lett, 2013).
Calls of active or inactive are those of the source. No cut-off for these calls is given here.

Tests used:
[1] = target: Receptor-type tyrosine-protein phosphatase C (Homo sapiens) (UniProt P08575); assay: Inhibition of human CD45 at 10 uM relative to control
[2] = target: Calcitonin gene-related peptide type 1 receptor (Homo sapiens) (UniProt Q16602); assay: Inhibition of human CGRP1 at 10 uM relative to control
Mu-type opioid receptor [3] = target: T1, Mu-type opioid receptor (Homo sapiens, UniProt P35372); assay: Inhibition of human mu opioid receptor at 0.1 uM relative to control
T1 sequence (P35372 whole entry): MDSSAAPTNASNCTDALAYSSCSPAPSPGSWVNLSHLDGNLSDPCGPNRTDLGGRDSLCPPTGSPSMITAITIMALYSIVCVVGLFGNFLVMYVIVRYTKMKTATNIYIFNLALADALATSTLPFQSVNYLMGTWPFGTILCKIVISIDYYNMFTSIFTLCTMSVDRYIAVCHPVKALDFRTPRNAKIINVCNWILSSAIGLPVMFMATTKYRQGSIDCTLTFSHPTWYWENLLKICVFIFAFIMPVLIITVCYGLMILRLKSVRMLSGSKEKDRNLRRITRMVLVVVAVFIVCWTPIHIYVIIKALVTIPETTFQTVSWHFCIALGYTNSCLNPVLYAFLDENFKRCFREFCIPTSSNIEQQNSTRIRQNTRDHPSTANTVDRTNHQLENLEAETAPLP

[4] = target: Calcitonin receptor (Homo sapiens) (UniProt P30988); assay: Inhibition of human calcitonin receptor at 10 uM relative to control
[5] = target: Somatostatin receptor type 4 (Homo sapiens) (UniProt P31391); assay: Inhibition of human SST4 receptor at 10 uM relative to control
[6] = target: Adenosine receptor A3 (Homo sapiens) (UniProt P0DMS8); assay: Inhibition of human adenosine A3 receptor at 10 uM relative to control
[7] = target: 5-hydroxytryptamine receptor 1B (Rattus norvegicus) (UniProt P28564); assay: Inhibition of rat 5-HT1B receptor at 1 uM relative to control
Sequence of 5-hydroxytryptamine receptor 1B (Rattus norvegicus) (P28564 whole entry): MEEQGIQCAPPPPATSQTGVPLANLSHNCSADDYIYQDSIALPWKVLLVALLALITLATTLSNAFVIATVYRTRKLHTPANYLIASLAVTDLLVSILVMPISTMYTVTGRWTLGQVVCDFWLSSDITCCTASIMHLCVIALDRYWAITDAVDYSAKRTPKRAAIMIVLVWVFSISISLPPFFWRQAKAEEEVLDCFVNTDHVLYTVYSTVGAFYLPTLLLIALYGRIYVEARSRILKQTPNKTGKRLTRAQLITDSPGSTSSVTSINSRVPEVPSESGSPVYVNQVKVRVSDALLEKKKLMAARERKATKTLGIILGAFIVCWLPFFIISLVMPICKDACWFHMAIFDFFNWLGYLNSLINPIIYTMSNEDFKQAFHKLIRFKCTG

D(3) dopamine receptor [8] = target: T2, D(3) dopamine receptor (Homo sapiens, UniProt P35462); assay: Inhibition of human dopamine D3 receptor at 10 nM relative to control
T2 sequence (P35462 whole entry): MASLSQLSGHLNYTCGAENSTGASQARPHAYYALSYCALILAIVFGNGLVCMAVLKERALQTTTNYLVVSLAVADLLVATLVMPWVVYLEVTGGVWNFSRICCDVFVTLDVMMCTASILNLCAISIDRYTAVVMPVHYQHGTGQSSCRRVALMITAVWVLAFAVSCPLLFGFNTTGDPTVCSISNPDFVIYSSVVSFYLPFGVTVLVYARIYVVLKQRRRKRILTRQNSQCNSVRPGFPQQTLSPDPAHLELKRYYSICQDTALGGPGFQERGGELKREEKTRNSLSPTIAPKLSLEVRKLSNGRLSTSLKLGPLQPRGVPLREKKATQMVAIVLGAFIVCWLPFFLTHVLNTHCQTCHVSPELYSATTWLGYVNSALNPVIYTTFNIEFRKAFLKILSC

Bos taurus [9] = species on record: Bos taurus; assay: Inhibition of bovine PDE1 at 100 uM relative to control
[10] = target: GABA-A receptor; alpha-5/beta-3/gamma-2 (Homo sapiens) (UniProt P18507+P28472+P31644); assay: Inhibition of human GABA alpha5beta3gamma2 receptor at 10 uM relative to control; type: protein-complex assay
[11] = target: Somatostatin receptor type 1 (Homo sapiens) (UniProt P30872); assay: Inhibition of human SST1 receptor at 10 uM relative to control
Sequence of Somatostatin receptor type 1 (Homo sapiens) (P30872 whole entry): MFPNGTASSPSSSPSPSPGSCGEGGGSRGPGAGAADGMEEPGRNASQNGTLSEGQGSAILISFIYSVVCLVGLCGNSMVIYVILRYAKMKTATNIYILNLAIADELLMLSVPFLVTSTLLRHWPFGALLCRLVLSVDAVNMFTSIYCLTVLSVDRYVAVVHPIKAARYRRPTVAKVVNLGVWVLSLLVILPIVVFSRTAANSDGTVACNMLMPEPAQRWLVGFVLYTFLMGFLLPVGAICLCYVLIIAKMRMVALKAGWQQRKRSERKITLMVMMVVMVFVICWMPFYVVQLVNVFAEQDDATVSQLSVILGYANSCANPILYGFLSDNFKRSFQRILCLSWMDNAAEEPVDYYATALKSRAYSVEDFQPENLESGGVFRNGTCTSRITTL

Oryctolagus cuniculus = species on record: Oryctolagus cuniculus; assay: Inhibition of rabbit monoamine transporter at 10 uM relative to control
Mu-type opioid receptor [12] = target: T1, Mu-type opioid receptor; assay: Inhibition of human mu opioid receptor at 10 uM relative to control
Rattus norvegicus [13] = assay: Antiinsomnic activity in rat EEG model assessed as increase in delta sleep time at 15 mg/kg, po; type: functional, organism-based; parameters: dose 15 mg/kg
Method in brief: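 Rats with EEG telemetry given 15 mg/kg orally during their active period, vehicle 20% Vitamin E TPGS in water. Sleep architecture (active wake, light sleep, delta and REM sleep) scored from EEG.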

[14] = target: Phosphodiesterase 4 (Homo sapiens) (UniProt P27815+Q08499+Q07343+Q08493); assay: Inhibition of human PDE4 at 100 uM relative to control; type: protein assay
[15] = target: Delta-type opioid receptor (Homo sapiens) (UniProt P41143); assay: Inhibition of human delta opioid receptor at 10 uM relative to control
[16] = target: Adenosine receptor A1 (Homo sapiens) (UniProt P30542); assay: Inhibition of human adenosine A1 receptor at 10 uM relative to control
Sequence of Adenosine receptor A1 (Homo sapiens) (P30542 whole entry): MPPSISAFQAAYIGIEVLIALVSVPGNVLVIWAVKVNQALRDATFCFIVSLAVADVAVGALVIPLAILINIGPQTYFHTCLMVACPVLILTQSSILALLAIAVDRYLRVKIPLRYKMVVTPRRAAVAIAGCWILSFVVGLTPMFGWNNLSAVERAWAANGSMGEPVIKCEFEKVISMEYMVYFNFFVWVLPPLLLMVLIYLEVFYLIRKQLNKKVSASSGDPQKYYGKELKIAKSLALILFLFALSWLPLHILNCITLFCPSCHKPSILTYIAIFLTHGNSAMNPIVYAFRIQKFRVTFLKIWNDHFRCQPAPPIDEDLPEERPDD

Bos taurus [17] = species on record: Bos taurus; assay: Inhibition of bovine PKA at 100 uM relative to control
[18] = target: Protein kinase C alpha type (Homo sapiens) (UniProt P17252); assay: Inhibition of human PRKCA at 100 uM relative to control
Cavia porcellus = species on record: Cavia porcellus; assay: Inhibition of guinea pig adenosine transporter at 1 uM relative to control
[19] = target: Glutamate NMDA receptor (Rattus norvegicus) (UniProt P35439+Q00959+Q00960+Q00961+Q62645+Q8VHN2+Q9R1M7); assay: Inhibition of rat NMDA receptor agonist binding site at 10 uM relative to control; type: protein-complex assay
[20] = target: T3, 5-hydroxytryptamine receptor 1A (Homo sapiens) (UniProt P08908); assay: Inhibition of human 5-HT1A receptor at 1 uM relative to control
T3 sequence (whole entry): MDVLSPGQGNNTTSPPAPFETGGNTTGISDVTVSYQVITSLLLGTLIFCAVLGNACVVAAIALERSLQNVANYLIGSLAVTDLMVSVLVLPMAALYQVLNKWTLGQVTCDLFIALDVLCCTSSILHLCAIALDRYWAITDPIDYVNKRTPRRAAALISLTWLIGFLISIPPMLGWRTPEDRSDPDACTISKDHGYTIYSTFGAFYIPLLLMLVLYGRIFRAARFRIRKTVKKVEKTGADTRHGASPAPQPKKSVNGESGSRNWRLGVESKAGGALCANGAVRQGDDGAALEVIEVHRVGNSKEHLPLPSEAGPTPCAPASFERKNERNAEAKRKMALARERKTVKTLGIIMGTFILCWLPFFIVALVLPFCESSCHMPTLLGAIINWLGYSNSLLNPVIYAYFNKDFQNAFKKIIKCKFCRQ

[21] = target: Beta-2 adrenergic receptor (Homo sapiens) (UniProt P07550); assay: Inhibition of human beta2 adrenergic receptor at 10 uM relative to control
Sequence of Beta-2 adrenergic receptor (Homo sapiens) (P07550 whole entry, looked up): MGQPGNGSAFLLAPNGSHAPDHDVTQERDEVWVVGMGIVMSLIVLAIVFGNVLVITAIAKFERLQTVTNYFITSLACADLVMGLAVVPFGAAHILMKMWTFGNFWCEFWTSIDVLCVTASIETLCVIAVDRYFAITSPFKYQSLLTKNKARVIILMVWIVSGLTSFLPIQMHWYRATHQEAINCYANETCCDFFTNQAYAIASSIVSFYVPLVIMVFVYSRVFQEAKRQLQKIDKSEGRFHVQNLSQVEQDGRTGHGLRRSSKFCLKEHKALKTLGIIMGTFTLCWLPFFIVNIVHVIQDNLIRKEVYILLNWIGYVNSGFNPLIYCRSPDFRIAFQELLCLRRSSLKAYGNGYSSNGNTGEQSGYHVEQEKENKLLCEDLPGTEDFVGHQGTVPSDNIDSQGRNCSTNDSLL

[22] = target: Cathepsin G (Homo sapiens) (UniProt P08311); assay: Inhibition of human cathepsin G at 10 uM relative to control
D(3) dopamine receptor [23] = target: T2, D(3) dopamine receptor; assay: Inhibition of human dopamine D3 receptor at 0.1 uM relative to control
[24] = target: Vasoactive intestinal polypeptide receptor 1 (Homo sapiens) (UniProt P32241); assay: Inhibition of human VIP1 receptor at 10 uM relative to control
Rattus norvegicus [25] = species on record: Rattus norvegicus; assay: Inhibition of rat 5-HT2 receptor at 10 uM relative to control
Homo sapiens = species on record: Homo sapiens; assay: Selectivity ratio of Ki for human orexin-1 receptor to Ki for human orexin-2 receptor
Method in brief: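 Radioligand binding: a high-affinity radioligand was bound to membranes from human cells overexpressing OX1R or OX2R, and inhibition of that binding was measured and expressed as Ki. The ratio is the OX1R Ki divided by the OX2R Ki.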

[26] = target: Neprilysin (Homo sapiens) (UniProt P08473); assay: Inhibition of human neutral endopeptidase at 10 uM relative to control
Sequence of Neprilysin (Homo sapiens) (P08473 whole entry): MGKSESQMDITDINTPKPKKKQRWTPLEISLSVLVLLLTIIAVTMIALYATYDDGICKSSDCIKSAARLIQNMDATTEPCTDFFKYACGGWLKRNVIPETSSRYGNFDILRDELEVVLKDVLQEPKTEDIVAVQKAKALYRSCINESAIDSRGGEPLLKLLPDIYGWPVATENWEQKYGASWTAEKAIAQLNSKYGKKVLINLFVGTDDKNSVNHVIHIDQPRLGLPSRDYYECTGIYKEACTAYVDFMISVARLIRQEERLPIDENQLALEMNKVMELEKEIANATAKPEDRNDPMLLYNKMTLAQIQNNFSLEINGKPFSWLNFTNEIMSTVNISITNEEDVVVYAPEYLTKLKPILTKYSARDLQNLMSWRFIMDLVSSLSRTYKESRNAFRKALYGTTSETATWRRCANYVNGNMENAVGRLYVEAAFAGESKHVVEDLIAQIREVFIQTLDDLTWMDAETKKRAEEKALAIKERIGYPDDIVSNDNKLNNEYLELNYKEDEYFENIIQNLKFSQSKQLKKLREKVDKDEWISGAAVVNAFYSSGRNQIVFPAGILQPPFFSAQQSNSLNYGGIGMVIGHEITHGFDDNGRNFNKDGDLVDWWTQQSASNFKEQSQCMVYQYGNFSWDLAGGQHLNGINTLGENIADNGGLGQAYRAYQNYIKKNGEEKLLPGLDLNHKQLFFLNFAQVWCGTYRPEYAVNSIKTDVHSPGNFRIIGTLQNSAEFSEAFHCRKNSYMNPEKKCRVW

[27] = target: Small conductance calcium-activated potassium channel (Rattus norvegicus) (UniProt P70604+P70606+P70605); assay: Inhibition of rat potassium channel [SKCA] at 10 uM relative to control; type: protein assay
[28] = target: Galanin receptor type 2 (Homo sapiens) (UniProt O43603); assay: Inhibition of human GAL2 receptor at 10 uM relative to control
Rattus norvegicus [29] = species on record: Rattus norvegicus; assay: Inhibition of rat GABA transporter at 10 uM relative to control
[30] = target: 5-hydroxytryptamine receptor 2B (Homo sapiens, UniProt P41595); assay: Inhibition of human 5-HT2B receptor at 10 uM relative to control
[31] = target: cGMP-dependent 3',5'-cyclic phosphodiesterase (Homo sapiens) (UniProt O00408); assay: Inhibition of human PDE2 at 100 uM relative to control
Sequence of cGMP-dependent 3',5'-cyclic phosphodiesterase (Homo sapiens) (O00408 whole entry): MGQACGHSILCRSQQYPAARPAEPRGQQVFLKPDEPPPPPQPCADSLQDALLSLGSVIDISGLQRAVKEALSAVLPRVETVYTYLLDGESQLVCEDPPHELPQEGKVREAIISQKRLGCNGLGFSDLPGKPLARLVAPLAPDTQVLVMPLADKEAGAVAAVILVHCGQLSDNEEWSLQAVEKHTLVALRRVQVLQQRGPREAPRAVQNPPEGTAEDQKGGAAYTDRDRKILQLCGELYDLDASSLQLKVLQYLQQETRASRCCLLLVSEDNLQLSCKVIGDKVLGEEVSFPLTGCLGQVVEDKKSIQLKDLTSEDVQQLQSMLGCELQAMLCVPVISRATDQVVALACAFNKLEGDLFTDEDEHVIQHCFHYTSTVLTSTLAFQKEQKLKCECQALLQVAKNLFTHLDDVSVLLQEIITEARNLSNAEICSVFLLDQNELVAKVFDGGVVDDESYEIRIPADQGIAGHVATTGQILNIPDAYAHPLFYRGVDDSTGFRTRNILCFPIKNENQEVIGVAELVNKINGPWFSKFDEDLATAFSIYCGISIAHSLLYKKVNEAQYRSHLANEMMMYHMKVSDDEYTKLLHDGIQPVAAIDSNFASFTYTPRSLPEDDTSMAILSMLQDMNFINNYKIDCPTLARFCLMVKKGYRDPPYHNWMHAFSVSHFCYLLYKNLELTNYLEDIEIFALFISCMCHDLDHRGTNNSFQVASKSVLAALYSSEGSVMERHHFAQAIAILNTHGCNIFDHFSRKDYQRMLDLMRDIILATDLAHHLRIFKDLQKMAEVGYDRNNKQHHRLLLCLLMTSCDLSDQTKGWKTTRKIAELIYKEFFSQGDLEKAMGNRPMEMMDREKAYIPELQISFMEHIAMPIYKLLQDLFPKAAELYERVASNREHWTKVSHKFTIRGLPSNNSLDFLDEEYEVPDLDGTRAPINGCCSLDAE

[32] = target: T3, 5-hydroxytryptamine receptor 1A (Homo sapiens); assay: Inhibition of human 5-HT1A receptor at 10 nM relative to control
[33] = target: Histamine H3 receptor (Homo sapiens) (UniProt Q9Y5N1); assay: Inhibition of human histamine H3 receptor at 10 uM relative to control
Sequence of Histamine H3 receptor (Homo sapiens) (Q9Y5N1 whole entry): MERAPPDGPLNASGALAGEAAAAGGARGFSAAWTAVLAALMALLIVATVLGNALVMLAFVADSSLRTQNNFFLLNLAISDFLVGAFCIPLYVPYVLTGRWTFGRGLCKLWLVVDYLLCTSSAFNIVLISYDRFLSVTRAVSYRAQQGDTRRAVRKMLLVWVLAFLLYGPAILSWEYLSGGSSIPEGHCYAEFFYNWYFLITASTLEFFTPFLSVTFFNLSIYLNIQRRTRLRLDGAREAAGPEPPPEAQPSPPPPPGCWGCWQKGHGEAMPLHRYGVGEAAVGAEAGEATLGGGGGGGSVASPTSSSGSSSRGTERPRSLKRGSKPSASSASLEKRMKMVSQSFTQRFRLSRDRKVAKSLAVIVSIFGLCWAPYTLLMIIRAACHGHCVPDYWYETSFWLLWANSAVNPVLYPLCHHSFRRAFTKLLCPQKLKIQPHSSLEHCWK

[34] = target: Tyrosine-protein phosphatase non-receptor type 1 (Homo sapiens) (UniProt P18031); assay: Inhibition of human PTP1B at 10 uM relative to control
Sequence of Tyrosine-protein phosphatase non-receptor type 1 (Homo sapiens) (P18031 whole entry): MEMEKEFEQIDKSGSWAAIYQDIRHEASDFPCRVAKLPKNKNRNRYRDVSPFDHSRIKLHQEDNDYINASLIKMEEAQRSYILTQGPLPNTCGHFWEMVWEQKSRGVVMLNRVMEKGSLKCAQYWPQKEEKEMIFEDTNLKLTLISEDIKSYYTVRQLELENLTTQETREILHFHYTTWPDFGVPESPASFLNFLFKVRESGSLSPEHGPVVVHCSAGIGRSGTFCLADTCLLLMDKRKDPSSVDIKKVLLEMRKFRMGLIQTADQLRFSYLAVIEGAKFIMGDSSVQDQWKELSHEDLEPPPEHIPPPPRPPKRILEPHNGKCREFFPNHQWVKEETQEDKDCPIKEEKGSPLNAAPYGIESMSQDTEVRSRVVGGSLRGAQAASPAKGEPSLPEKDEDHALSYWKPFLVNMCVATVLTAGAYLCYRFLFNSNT

Rattus norvegicus [35] = species on record: Rattus norvegicus; assay: Inhibition of rat bombesin receptor at 10 uM relative to control

In the case of `COc1ccc(CNC(=O)c2cc(-c3cc(Cl)cc(Cl)c3)cnc2-c2cccnc2)cc1OC`, the inhibition [1] is reported as -1%, the inhibition [2] is reported as -10% and the inhibition (Mu-type opioid receptor [3]) is reported as -3%. For the same molecule, the inhibition [4] was 9%, the inhibition [5] was 5% and the inhibition [6] was 33%. It also gave an inhibition [7] of 30%, an inhibition (D(3) dopamine receptor [8]) of 5% and an inhibition (Bos taurus [9]) of -3%. The inhibition [10] was 18%, the inhibition [11] was 14% and the inhibition (Oryctolagus cuniculus) was 52%. For the same molecule, the inhibition (Mu-type opioid receptor [12]) was 62%, the Activity (Rattus norvegicus [13]) was “Active” and the inhibition [14] was 5%. For the same molecule, the inhibition [15] was 8%, the inhibition [16] was 22% and the inhibition (Bos taurus [17]) was -7%. It also gave an inhibition [18] of 29%, an inhibition (Cavia porcellus) of 32% and an inhibition [19] of 1%. The inhibition [20] was 41%, the inhibition [21] was 23% and the inhibition [22] was -8%. For the same molecule, the inhibition (D(3) dopamine receptor [23]) was 3%, the inhibition [24] was 6% and the inhibition (Rattus norvegicus [25]) was 17%. It also gave a Ratio Ki (Homo sapiens) of 1350, an inhibition [26] of -5% and an inhibition [27] of 9%. The inhibition [28] was 6%, the inhibition (Rattus norvegicus [29]) was 3% and the inhibition [30] was 84%. For the same molecule, the inhibition [31] was 4%, the inhibition [32] was 2% and the inhibition [33] was -3%. It also gave an inhibition [34] of 1% and an inhibition (Rattus norvegicus [35]) of 3%.
